Experimental data: ChEMBL document CHEMBL1764980, “Synthesis and biological evaluation of orally active prodrugs of indomethacin” (J Med Chem, 2011)

Key:
[1] = Metabolic stability in rat liver microsomes assessed as compound remaining at 5 mM after 30 mins by HPLC analysis; format: ADME, Microsome; conditions: read-out: Stability
[2] = test system: Rattus norvegicus; assay: Antiinflammatory activity in Wistar rat assessed as inhibition of carrageenan-induced paw edema at 100 mg/kg, po administered 1 hr before carrageenan challenge measured after 3 hrs by plethysmograph relative to control; format: functional
Outline: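 Male Wistar rats (150-200 g). Carrageenan 1% (0.1 mL) injected subplantar into left paw under light ether anaesthesia; test compound 100 mg/kg po given 1 h before. Paw volume read by plethysmograph 3 h after carrageenan. % inhibition = (carrageenan − test)/(carrageenan − normal) × 100. Groups: normal control, carrageenan, carrageenan plus treatment.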

[3] = Aqueous solubility of the compound in 0.1 M phosphate buffer at pH 5.2 after 4 hrs by HPLC analysis; format: physicochemical
Outline: (§1)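 5 mg compound in 10 mL buffer, shaken at 400 rpm for 4 h at 40 °C. Then passed through a 0.20 μm membrane filter. Filtrate quantified by HPLC at 254 nm for both solubility and hydrolysis to parent. Detection limits estimated by HPLC.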

[4] = test system: Rattus norvegicus; assay: Gastrointestinal toxicity in Wistar rat assessed as ulcerogenic index at 100 mg/kg, po administered as single dose; format: organism-based; set-up: dose 100 mg/kg, route oral; conditions: in vivo
Outline: (§2)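 Male Wistar rats (150-200 g), n = 6 per group, fasted 18 h with water available. Single oral dose of 100 mg/kg. Killed under ether 6 h after dosing; stomach opened along the greater curvature, washed and examined. Lesion lengths measured by Vernier caliper and graded I (<1 mm), II (1-3 mm) or III (>3 mm). UI = 1×(I) + 2×(II) + 3×(III), averaged over six animals.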

[5] = Chemical stability of the compound at 0.2 M phosphate buffer assessed as hydrolysis to parent compound at pH 7.4 after 4 hrs by HPLC analysis; format: physicochemical; conditions: pH 7.4, 4 h; outline: as §1
[6] = Metabolic stability in rat liver microsomes assessed as compound remaining at 5 mM after 60 mins by HPLC analysis; format: ADME, Microsome; conditions: read-out: Stability
[7] = Chemical stability of the compound at 0.1 M citric acid buffer assessed as hydrolysis to parent compound at pH 3 after 4 hrs by HPLC analysis; format: physicochemical; conditions: pH 3, 4 h; outline: as §1
[8] = test system: Rattus norvegicus; assay: Gastrointestinal toxicity in Wistar rat assessed as appearance ulcer area of <1 mm diameter at 100 mg/kg, po administered as single dose after 6 hrs by Vernier caliper; format: organism-based; set-up: dose 100 mg/kg, route oral; conditions: in vivo; outline: as §2
[9] = Chemical stability of the compound at 0.1 M boric acid buffer assessed as hydrolysis to parent compound at pH 9 after 4 hrs by HPLC analysis; format: physicochemical; conditions: pH 9, 4 h; outline: as §1
[10] = Aqueous solubility of the compound in 0.1 M boric acid buffer at pH 9 after 4 hrs by HPLC analysis; format: physicochemical; outline: as §1
[11] = Partition coefficient, log P of the compound in n-octanol-phosphate buffer at pH 7.4 by HPLC analysis; format: physicochemical
Outline: (§3)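 Shake-flask method at 25 °C. 1-octanol and aqueous buffer (0.2 M phosphate pH 7.4 or 0.1 M citric acid pH 3.0) pre-saturated with each other for 24 h. Compound shaken in 5 mL each phase for 60 min at 400 rpm, then centrifuged at 3500 rpm for 5 min. Both phases quantified by HPLC at 254 nm. log P = log(octanol/water concentration). Run in triplicate.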

[12] = Aqueous solubility of the compound in 0.1 M citric acid buffer at pH 3 after 4 hrs by HPLC analysis; format: physicochemical; outline: as §1
[13] = Metabolic stability in rat plasma assessed as compound remaining at 5 mM after 60 mins by HPLC analysis; format: ADME, cell-free; conditions: read-out: Stability
[14] = Chemical stability of the compound at 0.2 M hydrochloric acid buffer assessed as hydrolysis to parent compound at pH 1 after 4 hrs by HPLC analysis; format: physicochemical; conditions: pH 1, 4 h; outline: as §1
[15] = Chemical stability of the compound at 0.1 M phosphate buffer assessed as hydrolysis to parent compound at pH 5.2 after 4 hrs by HPLC analysis; format: physicochemical; conditions: pH 5.2, 4 h; outline: as §1
[16] = Aqueous solubility of the compound in 0.2 M phosphate buffer at pH 7.4 after 4 hrs by HPLC analysis; format: physicochemical; outline: as §1
[17] = Aqueous solubility of the compound in 0.2 M hydrochloric acid buffer at pH 1 after 4 hrs by HPLC analysis; format: physicochemical; outline: as §1
[18] = Partition coefficient, log P of the compound in 1-octanol-citric acid buffer at pH 3 by HPLC analysis; format: physicochemical; outline: as §3
[19] = test system: Rattus norvegicus; assay: Gastrointestinal toxicity in Wistar rat assessed as appearance ulcer area of >3 mm diameter at 100 mg/kg, po administered as single dose after 6 hrs by Vernier caliper; format: organism-based; set-up: dose 100 mg/kg, route oral; conditions: in vivo; outline: as §2
[20] = test system: Rattus norvegicus; assay: Gastrointestinal toxicity in Wistar rat assessed as appearance ulcer area of 1 to 3 mm diameter at 100 mg/kg, po administered as single dose after 6 hrs by Vernier caliper; format: organism-based; set-up: dose 100 mg/kg, route oral; conditions: in vivo; outline: as §2

| Compound | remaining at 0.5 h [1] [%] | inhibition in vivo at 100 mg/kg [2] [%] | solubility at 4 h [3] [µg/mL] | UI [4] | Stability [5] [µg/mL] | remaining at 1 h [6] [%] | Stability [7] [µg/mL] | Activity [8] [%] | Stability [9] [µg/mL] | solubility at 4 h [10] [µg/mL] | logD [11] | solubility at 4 h [12] [µg/mL] | remaining at 1 h [13] [%] | Stability [14] [µg/mL] | Stability [15] [µg/mL] | solubility at 4 h [16] [µg/mL] | solubility at 4 h [17] [µg/mL] | logD [18] | Activity [19] [%] | Activity [20] [%] |
| --- | --- | --- | --- | --- | --- | --- | --- | --- | --- | --- | --- | --- | --- | --- | --- | --- | --- | --- | --- | --- |
| COc1ccc2c(c1)c(CC(=O)OCOC(=O)C(C)(C)C)c(C)n2C(=O)c1ccc(Cl)cc1 | 0 | 48.4 | < 0.084 | 19 | 0.294 | 0 | 0.0075 | 100 | 2.187 | < 0.084 | 4.7 | < 0.084 | 0 | 0.021 | 0.1525 | < 0.084 | < 0.084 | 4.6 | – | – |
| COc1ccc2c(c1)c(CC(=O)OCc1oc(=O)oc1C)c(C)n2C(=O)c1ccc(Cl)cc1 | – | 12.1 | < 0.0638 | 0 | 0.0101 | – | 0.0134 | – | 0.5106 | < 0.0638 | 2.9 | < 0.0638 | – | 0.0191 | 0.0244 | < 0.0638 | < 0.0638 | 4.5 | – | – |
| COc1ccc2c(c1)c(CC(=O)O)c(C)n2C(=O)c1ccc(Cl)cc1 [INDOMETHACIN] | 90.3 | 48.4 | – | 47 | – | 80.2 | – | 90.2 | – | – | – | – | 97.1 | – | – | – | – | 4.2 | 4.9 | 4.9 |
| COc1ccc2c(c1)c(CC(=O)OCCOC(C)=O)c(C)n2C(=O)c1ccc(Cl)cc1 | 1.14 | 44.4 | < 0.111 | 0 | 0.0093 | 0 | 0.0092 | – | 0.369 | < 0.111 | 3.5 | < 0.111 | 0 | 0.0103 | 0.0197 | < 0.111 | < 0.111 | 4.2 | – | – |
| COc1ccc2c(c1)c(CC(=O)OCOC(=O)OC(C)C)c(C)n2C(=O)c1ccc(Cl)cc1 | – | 45.2 | < 0.119 | 62 | 0.01332 | – | 0.00539 | 86.3 | 0.2461 | < 0.119 | 5 | < 0.119 | – | 0.01 | 0.01379 | < 0.119 | < 0.119 | 5.1 | 7.8 | 5.9 |
